Data taken from ChEMBL document CHEMBL4251593, “Nontoxic combretafuranone analogues with high in vitro antibacterial activity” (Eur J Med Chem, 2018).
Values after ≈ are worked out from the molar mass of the structure shown.

How the values were obtained:
TERT-RPE1 [1] = test: Cytotoxicity against human RPE1 cells assessed as reduction in cell viability after 48 hrs by ATPlite-based luminescent assay; details: RPE-1, 48 h
How it was run: (§1)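 Cells were grown […] with 10% FBS, glutamax, NEAA and pen/strep at 37 °C, 5% CO2. Media were DMEM for RPE-1, HepG2 and BJ (BJ plus 10 ng/ml bFGF), F-12K for PC3, and IMDM for K562/HL-60. Cells were seeded at 500 per well and dosed from DMSO at 12 concentrations, 40 µM to 1 nM, in triplicate. After 48 h, intracellular ATP was read by luminescence. ED50 was obtained by variable-slope nonlinear regression.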

BJ = test: Cytotoxicity against human BJ cells assessed as reduction in cell viability after 48 hrs by ATPlite-based luminescent assay; how it was run: as §1
K562 [2] = test: Cytotoxicity against human K562 cells assessed as reduction in cell viability after 48 hrs by ATPlite-based luminescent assay; details: K562, 48 h; how it was run: as §1
HL-60 [3] = test: Cytotoxicity against human HL60 cells assessed as reduction in cell viability after 48 hrs by ATPlite-based luminescent assay; details: HL-60, 48 h; how it was run: as §1
PC-3 [4] = test: Cytotoxicity against human PC3 cells assessed as reduction in cell viability after 48 hrs by ATPlite-based luminescent assay; details: PC-3, 48 h; how it was run: as §1
MCF7 = test: Cytotoxicity against human MCF7 cells assessed as reduction in cell viability after 48 hrs by ATPlite-based luminescent assay; details: MCF7, 48 h
HepG2 [5] = test: Cytotoxicity against human HepG2 cells assessed as reduction in cell viability after 48 hrs by ATPlite-based luminescent assay; details: HepG2, 48 h; how it was run: as §1
TERT-RPE1 [6] = test: Induction of apoptosis in human RPE1 cells assessed as caspase 3/7 activity after 24 hrs by caspase-glo luminescent assay; assay type: cell-based; details: RPE-1, 24 h
How it was run: (§2)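 Cells were seeded at 500 per well in their growth media and exposed to 12 concentrations from 40 µM to 1 nM, delivered from DMSO, in triplicate. After 24 h, caspase-3/7 activity was read by Caspase-Glo luminescence. Data were normalized and ED50 was fitted by variable-slope nonlinear regression.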

K562 [7] = test: Induction of apoptosis in human K562 cells assessed as caspase 3/7 activity after 24 hrs by caspase-glo luminescent assay; assay type: cell-based; details: K562, 24 h; how it was run: as §2
HL-60 [8] = test: Induction of apoptosis in human HL60 cells assessed as caspase 3/7 activity after 24 hrs by caspase-glo luminescent assay; assay type: cell-based; details: HL-60, 24 h; how it was run: as §2
PC-3 [9] = test: Induction of apoptosis in human PC3 cells assessed as caspase 3/7 activity after 24 hrs by caspase-glo luminescent assay; assay type: cell-based; details: PC-3, 24 h; how it was run: as §2
HepG2 [10] = test: Induction of apoptosis in human HepG2 cells assessed as caspase 3/7 activity after 24 hrs by caspase-glo luminescent assay; assay type: cell-based; details: HepG2, 24 h; how it was run: as §2
Staphylococcus aureus [11] = test: Antibacterial activity against Staphylococcus aureus ATCC 6538 after 24 hrs by microdilution assay; assay type: functional; details: ATCC 6538, 24 h
Staphylococcus aureus [12] = test: Antibacterial activity against methicillin-resistant Staphylococcus aureus HK5996/08 clinical isolate after 24 hrs by microdilution assay; assay type: functional; details: HK5996/08, 24 h
[13] = system: Staphylococcus epidermidis; test: Antibacterial activity against Staphylococcus epidermidis HK6966/08 clinical isolate after 24 hrs by microdilution assay; assay type: functional; details: HK6966/08, 24 h
Enterococcus sp. [14] = test: Antibacterial activity against Enterococcus sp. HK14365/08 clinical isolate after 24 hrs by microdilution assay; assay type: functional; details: HK14365/08, 24 h
Escherichia coli [15] = test: Antibacterial activity against Escherichia coli ATCC 8739 after 24 hrs by microdilution assay; assay type: functional; details: ATCC 8739, 24 h
How it was run: (§3)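 Broth microdilution in Mueller-Hinton medium buffered to pH 7.4 (±0.2), with DMSO as diluent at no more than 2% final. Compounds were tested as 2-fold serial dilutions from 2000 to 0.488 µmol/l. The inoculum was 0.5 McFarland (1.5×10^8 cfu/ml). Plates were held at 37 °C and read visually at 24 and 48 h. MIC was taken as 95% growth inhibition versus control, determined twice in duplicate.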

Klebsiella pneumoniae [16] = test: Antibacterial activity against Klebsiella pneumoniae HK11750/08 clinical isolate after 24 hrs by microdilution assay; assay type: functional; details: HK11750/08, 24 h
Klebsiella pneumoniae [17] = test: Antibacterial activity against Klebsiella pneumoniae HK14368/08 clinical isolate after 24 hrs by microdilution assay; assay type: functional; details: HK14368/08, 24 h
Pseudomonas aeruginosa [18] = test: Antibacterial activity against Pseudomonas aeruginosa ATCC 9027 after 24 hrs by microdilution assay; assay type: functional; details: ATCC 9027, 24 h; how it was run: as §3
Staphylococcus aureus [19] = test: Antibacterial activity against Staphylococcus aureus ATCC 6538 after 48 hrs by microdilution assay; assay type: functional; details: ATCC 6538, 48 h
Staphylococcus aureus [20] = test: Antibacterial activity against methicillin-resistant Staphylococcus aureus HK5996/08 clinical isolate after 48 hrs by microdilution assay; assay type: functional; details: HK5996/08, 48 h
[21] = system: Staphylococcus epidermidis; test: Antibacterial activity against Staphylococcus epidermidis HK6966/08 clinical isolate after 48 hrs by microdilution assay; assay type: functional; details: HK6966/08, 48 h
Enterococcus sp. [22] = test: Antibacterial activity against Enterococcus sp. HK14365/08 clinical isolate after 48 hrs by microdilution assay; assay type: functional; details: HK14365/08, 48 h
Escherichia coli [23] = test: Antibacterial activity against Escherichia coli ATCC 8739 after 48 hrs by microdilution assay; assay type: functional; details: ATCC 8739, 48 h; how it was run: as §3
Klebsiella pneumoniae [24] = test: Antibacterial activity against Klebsiella pneumoniae HK11750/08 clinical isolate after 48 hrs by microdilution assay; assay type: functional; details: HK11750/08, 48 h
Klebsiella pneumoniae [25] = test: Antibacterial activity against Klebsiella pneumoniae HK14368/08 clinical isolate after 48 hrs by microdilution assay; assay type: functional; details: HK14368/08, 48 h
Pseudomonas aeruginosa [26] = test: Antibacterial activity against Pseudomonas aeruginosa ATCC 9027 after 48 hrs by microdilution assay; assay type: functional; details: ATCC 9027, 48 h; how it was run: as §3

Row | Structure (SMILES) | IC50 (TERT-RPE1 [1]) [µM] | IC50 (BJ) [µM] | IC50 (K562 [2]) [µM] | IC50 (HL-60 [3]) [µM] | IC50 (PC-3 [4]) [µM] | IC50 (MCF7) [µM] | IC50 (HepG2 [5]) [µM] | IC50 (TERT-RPE1 [6]) [µM] | IC50 (K562 [7]) [µM] | IC50 (HL-60 [8]) [µM] | IC50 (PC-3 [9]) [µM] | IC50 (HepG2 [10]) [µM] | MIC95 (Staphylococcus aureus [11]) [µM] | MIC95 (Staphylococcus aureus [12]) [µM] | MIC95 [13] [µM] | MIC95 (Enterococcus sp. [14]) [µM] | MIC95 (Escherichia coli [15]) [µM] | MIC95 (Klebsiella pneumoniae [16]) [µM] | MIC95 (Klebsiella pneumoniae [17]) [µM] | MIC95 (Pseudomonas aeruginosa [18]) [µM] | other results
1 | Cc1ccc(C2=C(c3ccc(F)cc3)C(=O)OC2)cc1 | > 40 | > 40 | 4 | 9.34 | > 40 | > 40 | > 40 | > 40 | 3.23 | 7.53 | > 40 | > 40 | 125 (≈ 33.5 µg/mL) | > 500 | 125 (≈ 33.5 µg/mL) | > 500 | > 500 | > 500 | > 500 | > 500 | MIC95 (Staphylococcus aureus [19]): 125 µM (≈ 33.5 µg/mL); MIC95 (Staphylococcus aureus [20]): > 500 µM; MIC95 [21]: 125 µM (≈ 33.5 µg/mL); MIC95 (Enterococcus sp. [22]): > 500 µM; MIC95 (Escherichia coli [23]): > 500 µM; MIC95 (Klebsiella pneumoniae [24]): > 500 µM; MIC95 (Klebsiella pneumoniae [25]): > 500 µM; MIC95 (Pseudomonas aeruginosa [26]): > 500 µM
2 | Cc1ccc(C2=C(c3cccc(Cl)c3)C(=O)OC2)cc1 | 0.88 | > 40 | 0.21 | 0.48 | > 40 | > 40 | > 40 | > 40 | > 40 | > 40 | > 40 | > 40 | 1.95 (≈ 0.555 µg/mL) | 15.6 (≈ 4.45 µg/mL) | 15.6 (≈ 4.45 µg/mL) | > 500 | > 500 | > 500 | > 500 | > 500 | MIC95 (Staphylococcus aureus [19]): 1.95 µM (≈ 0.555 µg/mL); MIC95 (Staphylococcus aureus [20]): 15.6 µM (≈ 4.45 µg/mL); MIC95 [21]: 15.6 µM (≈ 4.45 µg/mL); MIC95 (Enterococcus sp. [22]): > 500 µM; MIC95 (Escherichia coli [23]): > 500 µM; MIC95 (Klebsiella pneumoniae [24]): > 500 µM; MIC95 (Klebsiella pneumoniae [25]): > 500 µM; MIC95 (Pseudomonas aeruginosa [26]): > 500 µM
